# Published values from different studies.
# Lines come from different studies, so protocols differ.
# Matrix: plasma
SMILES,host,route,dose,notes,AUC(0-t)
C[C@@H](Oc1ccc(S(C)(=O)=O)cc1C(=O)N1C[C@@H]2C[C@]2(c2cc(C(F)(F)F)on2)C1)C(F)(F)F,human,oral,25 mg,,12 µM·h
CC(=O)Oc1ccccc1C(=O)O,human,oral,650 mg,healthy volunteers,2630 ng·h/mL
OC[C@H]1O[C@@H](c2ccc(Cl)c(Cc3ccc(O[C@H]4CCOC4)cc3)c2)[C@H](O)[C@@H](O)[C@@H]1O,human,oral,100 mg,single dose,20 µM·h
CCCCC1=NC2(CCCC2)C(=O)N1Cc1ccc(-c2ccccc2S(=O)(=O)Nc2noc(C)c2C)c(COCC)c1,human,oral,800 mg,"single dose, fed, healthy volunteers, tablet",169000 ng·h/mL
NS(=O)(=O)c1ccc(NC(=O)Nc2ccc(F)cc2)cc1,human,oral,2000 mg,"multiple doses, once daily",180000 ng·h/mL
C[C@@H](c1ccc2nccn2c1)n1nnc2ncc(-c3cnn(C)c3)nc21,human,oral,200 mg,,3980 ng·h/mL
C#Cc1cccc(Nc2ncnc3cc(OCCOC)c(OCCOC)cc23)c1,human,oral,100 mg,patients,21.9 µM·h
Cc1nc(NC(=O)N2CCC[C@H]2C(N)=O)sc1-c1ccnc(C(C)(C)C(F)(F)F)c1,human,oral,270 mg,patients,25300 ng·h/mL
O=C(/C=C/c1cccc(S(=O)(=O)Nc2ccccc2)c1)NO,human,intravenous,1900 mg/m²,patients,72100 ng·h/mL
CC(C)n1cc(C#N)c2cc(-n3cc(C(=O)O)cn3)ccc21,human,oral,25 mg,"single dose, fasted, healthy volunteers",5010 ng·h/mL
CCOc1cc2ncc(C#N)c(Nc3ccc(OCc4ccccn4)c(Cl)c3)c2cc1NC(=O)/C=C/[C@H]1CCCN1C,human,oral,80 mg,single dose,357 ng·h/mL
COc1cc2c(cc1OC)CN(CCc1ccc(NC(=O)c3cc(OC)c(OC)cc3NC(=O)c3cnc4ccccc4c3)cc1)CC2,human,intravenous,1.5 mg/kg,patients,10.5 µM·h
C[C@@H](Oc1ccc(S(C)(=O)=O)cc1C(=O)N1C[C@@H]2C[C@]2(c2cc(C(F)(F)F)on2)C1)C(F)(F)F,human,oral,25 mg,fasted,10.8 µM·h
Oc1cc(O)c2c(c1)O[C@@H](c1ccc(O)c(O)c1)[C@@H](O)C2,human,oral,30 mg,single dose,6.9 ng·h/mL
CC(C)(O)c1ccccc1-c1ccc2[nH]c(/C=C/c3ccc(C(F)(F)F)cc3)nc2c1,male human,oral,225 mg,"single dose, fasted",5740 ng·h/mL
C[C@@H]1COCCN1c1cc(C2([S@](C)(=N)=O)CC2)nc(-c2cc[nH]c3nccc2-3)n1,human,oral,20 mg,"single dose, patients",6770 ng·h/mL
C[C@@H](Nc1cc(F)cc(F)c1)c1cc(C(=O)N(C)C)cc2c(=O)cc(N3CCOCC3)oc12,human,oral,30 mg,"single dose, patients",599 ng·h/mL
COCCOc1cnc2ccn([C@H](C)c3nnc4c(F)cc(-c5cnn(C)c5)cn34)c(=O)c2c1,human,oral,150 mg,"multiple doses, once daily, patients",31900 ng·h/mL
C[C@@]1(c2cc(NC(=O)c3ccc(C#N)cn3)ccc2F)C=CSC(N)=N1,human,oral,30 mg,single dose,2510 ng·h/mL
Nc1cc(C(F)(F)F)c(-c2cc(N3CCOCC3)nc(N3CCOCC3)n2)cn1,human,oral,50 mg/day,patients,3830 ng·h/mL
FC(F)(F)c1ccc(CNc2ccc(Cc3c[nH]c4ncc(Cl)cc34)cn2)cn1,human,oral,1600 mg,"multiple doses, patients",28700 ng·h/mL
COc1ccc([C@@H]2CN(C(=O)[C@@H](O)CO)C[C@@]2(C)[C@@H](C)O)cc1OC1CN(c2ccc(C)cn2)C1,human,oral,0.5 mg,"single dose, healthy volunteers",188 ng·h/mL
COc1cc(N2CCC(N3CCN(C)CC3)CC2)ccc1Nc1ncnc(Nc2ccccc2S(=O)(=O)C(C)C)n1,human,oral,325 mg,"multiple doses, patients",23100 ng·h/mL
CO[C@@H]1[C@H](OC(=O)N2CC(CCN3CCOCC3)C2)CC[C@]2(CO2)[C@H]1[C@@]1(C)O[C@@H]1CC=C(C)C,human,subcutaneous,0.6 mg,"single dose, healthy volunteers",1.21 ng·h/mL
CCNCCCNC/C=C\CNCCCNCC,human,intravenous,150 mg,"patients, infusion",473 ng·h/mL
CO[C@H]1CC[C@H](N2C(=O)CNc3ncc(-c4ccc(C(C)(C)O)nc4)nc32)CC1,human,oral,7.5 mg,"multiple doses, patients",299 ng·h/mL
